Published values pooled from the literature.
Protocols differ between the studies behind these lines.
Target: Serine/threonine-protein kinase Nek4 (NEK4, Homo sapiens, UniProt P51957)

SMILES | test | setting | remaining binding [%]
Nc1ncc2c(n1)-c1c([nH]c3ccc(C#CC4CC4)cc13)CCCC2 | binding, competition with immobilised ligand | 1 µM | 84
C[C@H]1CCN(c2nccc(-c3cnn4ncccc34)n2)C1 | binding | 1 µM | 81
Cn1nc(C(=O)NCc2ccc(C(=O)O)cc2)cc1-c1ccc2[nH]ccc2c1 | cell-free assay, competition with immobilised ligand | 0.1 µM | 84
CCN1CCN(Cc2ccc(C(=O)Nc3ccc(C)c(Oc4ccc5c(c4)CC(=O)N5)c3)cc2C(F)(F)F)CC1 | binding, competition with immobilised ligand | 1 µM | 100
CO[C@@H](C)c1c(Nc2ccc([C@H](N(C)C(=O)C3CCS(=O)(=O)CC3)C(F)(F)F)cc2)cnc2cc(Cl)nn12 | cell-free assay, competition with immobilised ligand | 1 µM | 90
O=C(c1ccc(Nc2ncc(Cl)c(-c3ccc(Cl)s3)n2)cc1)N1CCC(N2CCCC2)CC1 | binding, competition with immobilised ligand | 1 µM | 30
CCC(=O)N[C@H]1CC[C@@H](C(=O)N(C)c2ccc(-c3nc4ccccc4o3)cc2)C1 | cell-free assay, competition with immobilised ligand | 1 µM | 99
C[C@@H](c1ccc(-n2cnc3c(N)ncnc32)cc1)N1CCc2nn(C)c(Cc3ccccc3)c2C1=O | binding, competition with immobilised ligand | 0.1 µM | 82
Cn1nc(C(F)(F)F)cc1-c1cnc(N2CCc3cc(S(=O)(=O)Nc4c(F)cc(Cl)cc4F)cc(N4CCCC4=O)c32)nc1 | cell-free assay, competition with immobilised ligand | 1 µM | 72
c1cncc(-c2cccc(Nc3nccc(NC4CCCCC4)n3)c2)c1 | binding, competition with immobilised ligand | 10 µM | 100
O=C(NCCCN1CCOCC1)c1ccc(Nc2ncc(Cl)c(-c3ccc(Cl)s3)n2)cc1 | binding, competition with immobilised ligand | 1 µM | 40
COc1ccnn2ncc(-c3ccnc(N(C)C)n3)c12 | binding | 1 µM | 86
CC1=C(C#N)C(c2ccc3c(c2)c(NC(=O)c2ccccc2C)nn3C)C(C#N)=C(C)N1 | cell-free assay, competition with immobilised ligand | 1 µM | 100
c1cnn2ncc(-c3ccnc(N4CCC45COC5)n3)c2c1 | binding | 1 µM | 68
Cc1cnc(Nc2ccc(C(=O)N3CCC(N4CCCC4)CC3)cc2)nc1-c1cc2ccccc2s1 | binding, competition with immobilised ligand | 1 µM | 59
CN(c1nccc(-c2cnn3ncccc23)n1)C1CC1 | binding | 1 µM | 100
O=C(NCC1CCOCC1)c1n[nH]cc1NC(=O)c1c(F)cccc1F | binding, competition with immobilised ligand | 1 µM | 78
F[C@@H]1CCN(c2nccc(-c3cnn4ncccc34)n2)C1 | binding | 1 µM | 100
CN(c1ccnc(CNc2nc(Nc3ccc4c(c3)CC(=O)N4)ncc2C(F)(F)F)n1)S(C)(=O)=O | cell-free assay, competition with immobilised ligand | 1 µM | 84
COc1cnc(Nc2cccc(S(N)(=O)=O)c2)nc1N1CCN(c2ccccc2)C(=O)C1 | binding, competition with immobilised ligand | 1 µM | 79
N[C@H]1CCN(c2nccc(-c3cnn4ncccc34)n2)C1 | binding | 1 µM | 100
